Measurements: paper PMC8525972 (mAbs, 2021)

Legend:
IgG [1] = conditions: ref [16],[17]; cited from earlier work
human IgG [2] = experiment: Fluorescence polarization mix-and-read assay, human IgG titration; assay type: binding; conditions: 50 nM probe, human IgG 0 to 2.5 g/L
How it was run: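 Fluorescein-labelled probes (Fc-III peptide, protein G, peptide-H) at 50 nM mixed with human IgG at 0–2.5 g/L in PBS. Polarisation read immediately at Ex 485/Em 535 nm. mP is (I∥ − I⊥)/(I∥ + I⊥) × 1000. Curves fitted with a 4-parameter logistic.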

human IgG [3] = experiment: Fluorescence intensity mix-and-read assay, human IgG titration; assay type: binding
How it was run: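 Human IgG (0–2.5 g/L) diluted in PBS and mixed 1:1 with fluorescein-Ahx-labelled Fc-III peptide probe in PBS; probe tested at 25–500 nM, and at 50 nM and 2000 nM for linear quantitation. Plate read immediately, intensity at Ex 485/Em 535 nm. Normalised intensity is the fold change over probe alone without IgG.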

[4] = Fluorescence intensity of probe with hydroxypropyl-β-cyclodextrin; assay type: physicochemical; conditions: 50 nM probe; increasing HP-β-cyclodextrin
polyclonal human IgG [5] = experiment: Fluorescence polarization, human IgG in CHO cell culture fluid; assay type: binding; conditions: 100 nM probe in CHO-CCF
polyclonal human IgG [6] = experiment: Fluorescence intensity, human IgG in CHO cell culture fluid; assay type: binding
How it was run: (§1)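 CHO-S cells grown in CD CHO medium with 4 mM L-glutamine to 3.31 × 10^6 cells/mL at 96.1% viability. Fluid clarified by 8000×g for 30 min, then 0.2 µm filtration. Antibody spiked into this fluid and mixed 1:1 with 100 nM Fc-III probe in PBS; read immediately at Ex 485/Em 535 nm. Detection limit is signal above blank + 3 StdDev of blank.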

[7] = target: adalimumab biosimilar IgG1 (Homo sapiens, UniProt P01857); experiment: Fluorescence intensity, adalimumab biosimilar in CHO cell culture fluid; assay type: binding
How it was run: as §1

murine-IgG1 = experiment: Fluorescence intensity, murine IgG1 in CHO cell culture fluid; assay type: binding
How it was run: as §1

IgG [8] = conditions: cited from earlier work
human IgG [9] = conditions: ref [40],[41]; cited from earlier work
murine IgG1 = conditions: ref [41]; cited from earlier work
human-IgG = experiment: SpA competition with Fc-III probe/human IgG mixture, fluorescence intensity; assay type: binding; conditions: IgG 0.005 g/L (30 nM), Fc-III probe 50 nM, 120 min
How it was run: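 Unlabelled SpA serially diluted in PBS and added at 0.02 nM–1 µM final to human IgG (33 nM, 0.005 g/L) plus Fc-III probe (50 nM). PBS alone served as negative control. Incubated 120 min for equilibration, then fluorescence intensity read at Ex 485/Em 535 nm.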

Chain of adalimumab biosimilar IgG1 (P01857 1-330 isoform P01857-1, other chains not shown): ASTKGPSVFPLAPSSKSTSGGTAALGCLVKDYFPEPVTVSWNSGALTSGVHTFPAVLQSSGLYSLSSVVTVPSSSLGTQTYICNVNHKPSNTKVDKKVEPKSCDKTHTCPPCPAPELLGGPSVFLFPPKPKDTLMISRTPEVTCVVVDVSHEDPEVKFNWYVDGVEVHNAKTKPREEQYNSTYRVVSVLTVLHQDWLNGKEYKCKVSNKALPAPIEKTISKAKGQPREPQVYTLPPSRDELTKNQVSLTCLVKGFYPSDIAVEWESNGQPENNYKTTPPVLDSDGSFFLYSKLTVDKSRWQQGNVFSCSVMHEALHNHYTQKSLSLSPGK

Q: With “fluorescein-labeled protein A (SpA): fluorescein-labeled protein A, literature comparison” as the substance, how does the “IgG binding-induced fluorescence enhancement of fluorescein-labeled protein A” value (IgG [1]) read?
A: IgG binding-induced fluorescence enhancement

Q: With “Fluorescein-Ahx-DCAWHLGELVWCT-NH2 (disulfide) [Fc-III probe]” as the substance, how does the “Polarization dynamic range, difference between bound and free probe (Δ mP)” value (human IgG [2]; 96-well plate, Ex 485 nm/Em 535 nm) read?
A: 260 mP

Q: What about the “Lowest IgG concentration required to produce half-maximal response” value (human IgG [2]; fluorescence polarization) of the same substance?
A: 0.001 g/L

Q: What about the “Fold increase in fluorescence intensity at lowest IgG concentration” value (human IgG [3]; 25 nM probe, 0.00025 g/L IgG) of the same substance?
A: 1.16 fold

Q: And the “Linear quantitation range (IgG concentration)” value (human IgG [3]; 2000 nM Fc-III probe, listed as fluorescein labeled Fc-III)?
A: 0.025 to 0.1 g/L

Q: What about the “Fluorescence intensity increase on addition of HPβCD” value [4] of the same substance?
A: 2.1 fold

Q: What about the “Polarization changes, human IgG versus adalimumab biosimilar” value (polyclonal human IgG [5]) of the same substance?
A: nearly identical fluorescence polarization changes

Q: What about the Fluorescence intensity increase (polyclonal human IgG [6]; 100 nM probe in CHO-CCF, 2.5 g/L human IgG) of the same substance?
A: ~ 1.8 fold

Q: And the “Limit of detection compared with HPLC or ELISA” value (polyclonal human IgG [6]; IgG in CHO-CCF)?
A: comparable to those of HPLC or ELISA

Q: And the “Limit of detection by fluorescence intensity” value (polyclonal human IgG [6]; human IgG, 100 nM probe in CHO-CCF, signal > blank intensity + 3StdDev of blank)?
A: 0.00025 g/L

Q: And the Fluorescence intensity increase ([7]; 100 nM probe in CHO-CCF, 2.5 g/L adalimumab (IgG1 mAb))?
A: ~ 1.8 fold

Q: What about the “Adalimumab biosimilar detected down to” value ([7]; CHO cell culture fluid, fluorescence intensity) of the same substance?
A: 100 ng/mL

Q: What about the Detection limit (murine-IgG1; murine IgG1, 100 nM probe in CHO-CCF) of the same substance?
A: 0.1 g/L

Q: What about the “Detection limit for murine IgG1 relative to human IgG” value (murine-IgG1; murine IgG1 versus human IgG) of the same substance?
A: 1000 times

Q: And the “Binding affinity for IgG, Fc-III versus SpG” value (IgG [8])?
A: comparable binding affinity for IgG

Q: And the “Binding of human IgG (subtypes 1–4) to Fc-III relative to pure IgG1” value (human IgG [9])?
A: binds Fc-III less well than pure IgG1

Q: What about the “Binding to murine IgG1” value (murine IgG1) of the same substance?
A: binds relatively poorly

Q: Which results are given for “SpA: unlabeled Staphylococcal protein A, competitor binding to the same location on Fc as Fc-III”?
A: Fluorescence intensity of Fc-III/IgG mixture with 500 nM SpA (human-IgG; 500 nM SpA): fell to that of free Fc-III probe; Effect of unlabeled SpA on emission intensity of IgG/Fc-III probe mixture (human-IgG; SpA 0.02 nM to 1 µM in PBS): markedly diminished
